Measurements taken from ChEMBL document CHEMBL1240380, “Acinetobacter baumannii increases tolerance to antibiotics in response to monovalent cations” (Antimicrob Agents Chemother, 2010).
Active and inactive are the calls of the source. The rule behind the calls is not given here.

Key:
Acinetobacter baumannii [1] = test: Antibacterial activity against Acinetobacter baumannii isolate 510 isolated from human sputum; assay type: functional, organism-based
Acinetobacter baumannii [2] = test: Antibacterial activity against Acinetobacter baumannii isolate 2824 isolated from human urine; assay type: functional, organism-based
Acinetobacter baumannii [3] = test: Antibacterial activity against Acinetobacter baumannii isolate 2898 isolated from human ankle; assay type: functional, organism-based
Acinetobacter baumannii [4] = test: Antibacterial activity against Acinetobacter baumannii isolate 4860 isolated from human urine; assay type: functional, organism-based
Acinetobacter baumannii [5] = test: Antibacterial activity against Acinetobacter baumannii isolate 5191 isolated from human urine; assay type: functional, organism-based
Acinetobacter baumannii [6] = test: Antibacterial activity against Acinetobacter baumannii ATCC 17978 assessed as bacterial growth at 1.125 mg/L in presence of 150 mM NaCl; assay type: functional
How it was run: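 Strain grown overnight, diluted 1:100 in MHB without NaCl and grown to OD600 0.4. Then diluted to 10^5 CFU/ml in MHB supplemented with 150 mM NaCl, with or without gentamicin 1.125 mg/liter. Incubated 12 h at 37°C with shaking at 180 rpm, in triplicate. Growth followed by OD600 every 2 h.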

Acinetobacter baumannii [7] = test: Antibacterial activity against Acinetobacter baumannii ATCC 17978 isolated from human CSF; assay type: functional, organism-based
Acinetobacter baumannii [8] = test: Antibacterial activity against Acinetobacter baumannii ATCC 17978 assessed as bacterial growth at 4.5 mg/L in presence of 150 mM NaCl; assay type: functional
How it was run: (§1)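 Overnight cultures were diluted 1:100 in NaCl-free MHB and grown to OD600 0.4. They were then diluted to 10^5 CFU/ml in MHB with or without 150 mM NaCl, plus or minus antibiotic. Growth was run in triplicate for 12 h at 37°C with shaking at 180 rpm, and OD600 was read every 2 h.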

Acinetobacter baumannii [9] = test: Antibacterial activity against Acinetobacter baumannii using MHB medium assessed as bacterial growth at 4.5 mg/L in presence of 150 mM of KCl; assay type: functional, organism-based
How it was run: as §1, with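 “Growth-curve challenge with 150 mM KCl in place of NaCl. Overnight” for “Overnight”, “KCl,” for “NaCl,”, “plus” for “plus or minus”, “Cultures ran” for “Growth was run”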

Acinetobacter baumannii [10] = test: Antibacterial activity against Acinetobacter baumannii using MHB medium assessed as bacterial growth at 4.5 mg/L after 12 hrs in presence of 30 mg/L efflux pump inhibitor PAbetaN; assay type: functional, organism-based
Acinetobacter baumannii [11] = test: Antibacterial activity against Acinetobacter baumannii using MHB medium with 150 mM assessed as bacterial growth at 4.5 mg/L after 12 hrs in presence of 30 mg/L efflux pump inhibitor PAbetaN; assay type: functional, organism-based
Acinetobacter baumannii [12] = test: Antibacterial activity against Acinetobacter baumannii ATCC 17978 assessed as bacterial growth at 0.75 mg/L in presence of 150 mM NaCl; assay type: functional; how it was run: as §1
Acinetobacter baumannii [13] = test: Antibacterial activity against Acinetobacter baumannii using MHB medium assessed as bacterial growth at 0.75 mg/L in presence of 150 mM of KCl; assay type: functional, organism-based
How it was run: as §1, with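 “Growth-curve challenge with 150 mM KCl in place of NaCl. Overnight” for “Overnight”, “KCl,” for “NaCl,”, “plus” for “plus or minus”, “Cultures ran” for “Growth was run”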

Acinetobacter baumannii [14] = test: Antibacterial activity against Acinetobacter baumannii using MHB medium assessed as bacterial growth at 1.5 mg/L after 12 hrs in presence of 30 mg/L efflux pump inhibitor PAbetaN; assay type: functional, organism-based
Acinetobacter baumannii [15] = test: Antibacterial activity against Acinetobacter baumannii using MHB medium with 150 mM assessed as bacterial growth at 1.5 mg/L after 12 hrs in presence of 30 mg/L efflux pump inhibitor PAbetaN; assay type: functional, organism-based
Acinetobacter baumannii [16] = test: Antibacterial activity against Acinetobacter baumannii ATCC 17978 using MHB medium assessed as bacterial growth at 0.75 mg/L after 12 hrs; assay type: functional, organism-based; how it was run: as §1
Acinetobacter baumannii [17] = test: Antibacterial activity against Acinetobacter baumannii ATCC 17978 using MHB medium with 150 mM NaCl assessed as bacterial growth at 0.75 mg/L after 12 hrs; assay type: functional, organism-based; how it was run: as §1
Acinetobacter baumannii [18] = test: Antibacterial activity against Acinetobacter baumannii isolate 510 using MHB medium assessed as bacterial growth at 0.75 mg/L after 12 hrs; assay type: functional, organism-based; how it was run: as §1
Acinetobacter baumannii [19] = test: Antibacterial activity against Acinetobacter baumannii isolate 510 using MHB medium with 150 mM NaCl assessed as bacterial growth at 0.75 mg/L after 12 hrs; assay type: functional, organism-based; how it was run: as §1
Acinetobacter baumannii [20] = test: Antibacterial activity against Acinetobacter baumannii isolate 2824 using MHB medium assessed as bacterial growth at 0.75 mg/L after 12 hrs; assay type: functional, organism-based; how it was run: as §1
Acinetobacter baumannii [21] = test: Antibacterial activity against Acinetobacter baumannii isolate 2824 using MHB medium with 150 mM NaCl assessed as bacterial growth at 0.75 mg/L after 12 hrs; assay type: functional, organism-based; how it was run: as §1
Acinetobacter baumannii [22] = test: Antibacterial activity against Acinetobacter baumannii isolate 2898 using MHB medium assessed as bacterial growth at 0.75 mg/L after 12 hrs; assay type: functional, organism-based; how it was run: as §1
Acinetobacter baumannii [23] = test: Antibacterial activity against Acinetobacter baumannii isolate 2898 using MHB medium with 150 mM NaCl assessed as bacterial growth at 0.75 mg/L after 12 hrs; assay type: functional, organism-based; how it was run: as §1
Acinetobacter baumannii [24] = test: Antibacterial activity against Acinetobacter baumannii isolate 4860 using MHB medium assessed as bacterial growth at 0.75 mg/L after 12 hrs; assay type: functional, organism-based; how it was run: as §1
Acinetobacter baumannii [25] = test: Antibacterial activity against Acinetobacter baumannii isolate 4860 using MHB medium with 150 mM NaCl assessed as bacterial growth at 0.75 mg/L after 12 hrs; assay type: functional, organism-based; how it was run: as §1
Acinetobacter baumannii [26] = test: Antibacterial activity against Acinetobacter baumannii isolate 5191 using MHB medium assessed as bacterial growth at 0.75 mg/L after 12 hrs; assay type: functional, organism-based; how it was run: as §1
Acinetobacter baumannii [27] = test: Antibacterial activity against Acinetobacter baumannii isolate 5191 using MHB medium with 150 mM NaCl assessed as bacterial growth at 0.75 mg/L after 12 hrs; assay type: functional, organism-based; how it was run: as §1
Acinetobacter baumannii [28] = test: Antibacterial activity against Acinetobacter baumannii ATCC 17978 using MHB medium after 24 hrs; assay type: functional
How it was run: (§2)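 MIC by CLSI broth microdilution in MHB, with the medium supplemented with 150 mM NaCl where indicated. The read-out was taken after 24 h of drug exposure.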

Acinetobacter baumannii [29] = test: Antibacterial activity against Acinetobacter baumannii ATCC 17978 using MHB medium with 150 mM NaCl after 24 hrs; assay type: functional; how it was run: as §2
Acinetobacter baumannii [30] = test: Antibacterial activity against Acinetobacter baumannii isolate 510 using MHB medium after 24 hrs; assay type: functional, organism-based; how it was run: as §2
Acinetobacter baumannii [31] = test: Antibacterial activity against Acinetobacter baumannii isolate 510 using MHB medium with 150 mM NaCl after 24 hrs; assay type: functional, organism-based; how it was run: as §2
Acinetobacter baumannii [32] = test: Antibacterial activity against Acinetobacter baumannii isolate 2824 using MHB medium after 24 hrs; assay type: functional, organism-based; how it was run: as §2
Acinetobacter baumannii [33] = test: Antibacterial activity against Acinetobacter baumannii isolate 2824 using MHB medium with 150 mM NaCl after 24 hrs; assay type: functional, organism-based; how it was run: as §2
Acinetobacter baumannii [34] = test: Antibacterial activity against Acinetobacter baumannii isolate 2898 using MHB medium after 24 hrs; assay type: functional, organism-based; how it was run: as §2
Acinetobacter baumannii [35] = test: Antibacterial activity against Acinetobacter baumannii isolate 2898 using MHB medium with 150 mM NaCl after 24 hrs; assay type: functional, organism-based; how it was run: as §2
Acinetobacter baumannii [36] = test: Antibacterial activity against Acinetobacter baumannii isolate 4860 using MHB medium after 24 hrs; assay type: functional, organism-based; how it was run: as §2
Acinetobacter baumannii [37] = test: Antibacterial activity against Acinetobacter baumannii isolate 4860 using MHB medium with 150 mM NaCl after 24 hrs; assay type: functional, organism-based; how it was run: as §2
Acinetobacter baumannii [38] = test: Antibacterial activity against Acinetobacter baumannii isolate 5191 using MHB medium after 24 hrs; assay type: functional, organism-based; how it was run: as §2
Acinetobacter baumannii [39] = test: Antibacterial activity against Acinetobacter baumannii isolate 5191 using MHB medium with 150 mM NaCl after 24 hrs; assay type: functional, organism-based; how it was run: as §2
Acinetobacter baumannii [40] = test: Antibacterial activity against Acinetobacter baumannii using MHB medium with NaCl in presence of efflux pump inhibitor PAbetaN; assay type: functional, organism-based
How it was run: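 Cells in MHB with or without 150 mM NaCl were pretreated with 60 mg/liter PAβN for 30 min at room temperature before antibiotic was added. Cultures at 10^5 CFU/ml were then grown in triplicate for 12 h at 37°C with shaking at 180 rpm, and OD600 was monitored every 2 h.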

CC(C)(O/N=C(\C(=O)N[C@@H]1C(=O)N2C(C(=O)[O-])=C(C[n+]3ccccc3)CS[C@H]12)c1csc(N)n1)C(=O)O
Activity (Acinetobacter baumannii [1]): inactive | Activity (Acinetobacter baumannii [2]): inactive | Activity (Acinetobacter baumannii [3]): inactive | Activity (Acinetobacter baumannii [4]): inactive | Activity (Acinetobacter baumannii [5]): inactive

GENTAMICIN
Activity (Acinetobacter baumannii [6]): inactive | Activity (Acinetobacter baumannii [7]): Active | Activity (Acinetobacter baumannii [1]): inactive | Activity (Acinetobacter baumannii [2]): inactive | Activity (Acinetobacter baumannii [3]): inactive | Activity (Acinetobacter baumannii [4]): inactive | Activity (Acinetobacter baumannii [5]): inactive

NCC[C@H](O)C(=O)N[C@@H]1C[C@H](N)[C@@H](O[C@H]2O[C@H](CN)[C@@H](O)[C@H](O)[C@H]2O)[C@H](O)[C@H]1O[C@H]1O[C@H](CO)[C@@H](O)[C@H](N)[C@H]1O
Activity (Acinetobacter baumannii [8]): inactive | Activity (Acinetobacter baumannii [9]): inactive | Activity (Acinetobacter baumannii [10]): Active | Activity (Acinetobacter baumannii [11]): inactive | Activity (Acinetobacter baumannii [7]): Active | Activity (Acinetobacter baumannii [1]): inactive | Activity (Acinetobacter baumannii [2]): inactive | Activity (Acinetobacter baumannii [3]): inactive | Activity (Acinetobacter baumannii [4]): inactive | Activity (Acinetobacter baumannii [5]): inactive

CO/N=C(\C(=O)N[C@@H]1C(=O)N2C(C(=O)O)=C(COC(C)=O)CS[C@H]12)c1csc(N)n1
Activity (Acinetobacter baumannii [1]): inactive | Activity (Acinetobacter baumannii [2]): inactive | Activity (Acinetobacter baumannii [3]): inactive | Activity (Acinetobacter baumannii [4]): inactive | Activity (Acinetobacter baumannii [5]): inactive

COLISTIN
Activity (Acinetobacter baumannii [12]): inactive | Activity (Acinetobacter baumannii [13]): inactive | Activity (Acinetobacter baumannii [14]): inactive | Activity (Acinetobacter baumannii [15]): inactive | Activity (Acinetobacter baumannii [16]): Active | Activity (Acinetobacter baumannii [17]): inactive | Activity (Acinetobacter baumannii [18]): Active | Activity (Acinetobacter baumannii [19]): inactive | Activity (Acinetobacter baumannii [20]): Active | Activity (Acinetobacter baumannii [21]): inactive | Activity (Acinetobacter baumannii [22]): Active | Activity (Acinetobacter baumannii [23]): inactive | Activity (Acinetobacter baumannii [24]): Active | Activity (Acinetobacter baumannii [25]): inactive | Activity (Acinetobacter baumannii [26]): Active | Activity (Acinetobacter baumannii [27]): inactive | MIC (Acinetobacter baumannii [28]): 0.75 µg/mL | MIC (Acinetobacter baumannii [29]): 1.5 µg/mL | MIC (Acinetobacter baumannii [30]): 0.75 µg/mL | MIC (Acinetobacter baumannii [31]): 1.5 µg/mL | MIC (Acinetobacter baumannii [32]): 0.75 µg/mL | MIC (Acinetobacter baumannii [33]): 1.5 µg/mL | MIC (Acinetobacter baumannii [34]): 1 µg/mL | MIC (Acinetobacter baumannii [35]): 1.5 µg/mL | MIC (Acinetobacter baumannii [36]): 2 µg/mL | MIC (Acinetobacter baumannii [37]): 1.5 µg/mL | MIC (Acinetobacter baumannii [38]): 0.75 µg/mL | MIC (Acinetobacter baumannii [39]): 1.5 µg/mL | MIC (Acinetobacter baumannii [40]): > 4 µg/mL

C[C@H]1[C@H](NC(=O)/C(=N\OC(C)(C)C(=O)O)c2csc(N)n2)C(=O)N1S(=O)(=O)O
Activity (Acinetobacter baumannii [7]): inactive | Activity (Acinetobacter baumannii [1]): inactive | Activity (Acinetobacter baumannii [2]): inactive | Activity (Acinetobacter baumannii [3]): inactive | Activity (Acinetobacter baumannii [4]): inactive | Activity (Acinetobacter baumannii [5]): inactive

C[C@@H](O)[C@H]1C(=O)N2C(C(=O)O)=C(S[C@@H]3CN[C@H](C(=O)N(C)C)C3)[C@H](C)[C@H]12
Activity (Acinetobacter baumannii [7]): Active | Activity (Acinetobacter baumannii [1]): Active | Activity (Acinetobacter baumannii [2]): Active | Activity (Acinetobacter baumannii [3]): Active
